# ChEMBL document CHEMBL1828596, “Synthesis of methoxy- and bromo-substituted indirubins and their activities on apoptosis induction in human neuroblastoma cells” (Bioorg Med Chem Lett, 2011)
# Activity calls are given as the source filed them. The rule behind the calls is not given here.
# Columns and labels:
# NHDF [1] = experiment: Cytotoxicity against human NHDF cells assessed as cell viability after 48 hrs by MTT assay; assay type: cell-based
# Procedure, shortened: (§1)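 MTT viability assay in neuroblastoma lines (IMR-32, SK-N-SH, NB-39) and normal cells (NHDF, HUVEC). Cells were exposed to the indicated concentrations of compound or DMSO vehicle for 48 h. Survival is expressed relative to the vehicle control as mean ± SEM, n = 3.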
# IMR-32 [2] = experiment: Cytotoxicity against human IMR32 cells assessed as cell viability after 48 hrs by MTT assay; assay type: functional, cell-based; procedure, shortened: as §1
# HUVEC [3] = experiment: Cytotoxicity against human HUVEC cells assessed as cell viability after 48 hrs by MTT assay; assay type: cell-based; procedure, shortened: as §1
# NB39 [4] = experiment: Cytotoxicity against human NB39 cells assessed as cell viability after 48 hrs by MTT assay; assay type: functional, cell-based; procedure, shortened: as §1
# SK-N-SH [5] = experiment: Cytotoxicity against human SK-N-SH cells assessed as cell viability after 48 hrs by MTT assay; assay type: functional, cell-based; procedure, shortened: as §1
# NB39 [6] = experiment: Cytotoxicity against human NB39 cells assessed as cell viability up to 40 uM after 48 hrs by MTT assay; assay type: functional, cell-based; procedure, shortened: as §1
# SK-N-SH [7] = experiment: Cytotoxicity against human SK-N-SH cells assessed as cell viability up to 40 uM after 48 hrs by MTT assay; assay type: functional, cell-based; procedure, shortened: as §1
# NHDF [8] = experiment: (§2) Cytotoxicity against human NHDF cells assessed as cell viability up to 40 uM after 48 hrs by MTT assay; assay type: cell-based; conditions: nhdf, 48 h; procedure, shortened: as §1
# HUVEC [9] = experiment: (§3) Cytotoxicity against human HUVEC cells assessed as cell viability up to 40 uM after 48 hrs by MTT assay; assay type: cell-based; conditions: huvec, 48 h; procedure, shortened: as §1
# IMR-32 [10] = experiment: Cytotoxicity against human IMR32 cells assessed as cell viability up to 40 uM after 48 hrs by MTT assay; assay type: functional, cell-based; procedure, shortened: as §1
# [11] = as §2; assay type: cell-based; conditions: NHDF cells, read-out: Activity; procedure, shortened: as §1
# [12] = as §3; assay type: cell-based; conditions: HUVEC cells, read-out: Activity; procedure, shortened: as §1
# IMR-32 [13] = experiment: Induction of apoptosis in human IMR32 cells assessed as cellular shrinkage at 1 x 10^-6 to 1 x 10^-4 M after 24 hrs using Hoechst 33342 staining by fluorescent microscopic analysis; assay type: functional, cell-based
# Procedure, shortened: (§4)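 IMR-32 cells were exposed to compound (1 × 10⁻⁶–1 × 10⁻⁴ M) or cisplatin (1 × 10⁻⁴ M) for 24 h, then stained with Hoechst 33342. Phase-contrast and fluorescence microscopy were used to assess nuclear morphology (shrinkage, chromatin condensation, fragmented nuclei).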
# [14] = Cytotoxicity against human HUVEC cells assessed as cell survival at 100 uM; assay type: cell-based; conditions: read-out: Activity; procedure, shortened: as §1
# IMR-32 [15] = experiment: Induction of apoptosis in human IMR32 cells assessed as chromatin condensation at 1 x 10^-6 to 1 x 10^-4 M after 24 hrs using Hoechst 33342 staining by fluorescent microscopic analysis; assay type: functional, cell-based; procedure, shortened: as §4
# SK-N-SH [16] = experiment: Cytotoxicity against human SK-N-SH cells assessed as cell survival at 100 uM; assay type: functional; conditions: read-out: Activity; procedure, shortened: as §1
# IMR-32 [17] = experiment: Induction of apoptosis human IMR32 cells assessed as increase in early apoptotic cells at 100 uM after 48 hrs using annexin V-propidium iodide staining by flow cytometry; assay type: functional, cell-based
# Procedure, shortened: (§5)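 IMR-32 cells were treated with compound at 100 μM or DMSO vehicle for 48 h; untreated cells served as the normal group. Cells were double-stained with Annexin V-Alexa Fluor 488 and propidium iodide and analysed by flow cytometry. Early apoptosis was read as Annexin+/PI− and late apoptosis as Annexin+/PI+. Groups were compared with one-way ANOVA and Bonferroni post hoc test versus vehicle.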
# IMR-32 [18] = experiment: Induction of apoptosis in human IMR32 cells assessed as appearance of fragmented nuclei at 1 x 10^-6 to 1 x 10^-4 M after 24 hrs using Hoechst 33342 staining by fluorescent microscopic analysis; assay type: functional, cell-based; procedure, shortened: as §4
# IMR-32 [19] = experiment: Induction of apoptosis human IMR32 cells assessed as increase in late apoptotic cells at 100 uM after 48 hrs using annexin V-propidium iodide staining by flow cytometry; assay type: functional, cell-based; procedure, shortened: as §5
# [20] = Cytotoxicity against human NHDF cells assessed as cell survival at 100 uM; assay type: cell-based; conditions: read-out: Activity; procedure, shortened: as §1
# IMR-32 [21] = experiment: Cytotoxicity against human IMR32 cells assessed as cell survival at 100 uM; assay type: functional; conditions: read-out: Activity; procedure, shortened: as §1
# [22] = Cytotoxicity against human NB39 cells assessed as cell survival at 100 uM; assay type: functional; conditions: read-out: Activity; procedure, shortened: as §1
compound,measurement,setting,value
O=C1C(c2c(O)[nH]c3cc(Br)ccc23)=Nc2ccccc21,Activity,NHDF [1],Non-toxic
same,Activity,IMR-32 [2],inactive
same,Activity,HUVEC [3],Non-toxic
same,Activity,NB39 [4],inactive
same,Activity,SK-N-SH [5],inactive
Cc1ccc2c(c1)C(=O)C(c1c(O)[nH]c3ccccc13)=N2,Activity,NB39 [6],inactive
same,Activity,SK-N-SH [7],inactive
same,Activity,NHDF [8],Non-toxic
same,Activity,HUVEC [9],Non-toxic
same,Activity,IMR-32 [10],inactive
CCc1ccc2c(c1)C(=O)/C(=C1/C(=O)Nc3ccccc31)N2,Activity,NB39 [6],inactive
same,Activity,SK-N-SH [7],inactive
same,Activity,NHDF [8],Non-toxic
same,Activity,HUVEC [9],Non-toxic
same,Activity,IMR-32 [10],inactive
O=C1C(c2c(O)[nH]c3ccc(Br)cc23)=Nc2ccccc21,Activity,NHDF [1],Non-toxic
same,Activity,IMR-32 [2],inactive
same,Activity,HUVEC [3],Non-toxic
same,Activity,NB39 [4],inactive
same,Activity,SK-N-SH [5],inactive
O=Nc1c(-c2c(O)[nH]c3ccccc23)[nH]c2ccccc12 [INDIRUBIN-3-MONOXIME],Activity,IMR-32 [2],Active
same,Activity,HUVEC [3],Non-toxic
same,Activity,NB39 [4],Active
same,Activity,SK-N-SH [5],Active
O=C1C(c2c(O)[nH]c3ccccc23)=Nc2cc(Br)ccc21,Activity,NHDF [1],Non-toxic
same,Activity,IMR-32 [2],inactive
same,Activity,HUVEC [3],Non-toxic
same,Activity,NB39 [4],inactive
same,Activity,SK-N-SH [5],inactive
COc1ccc2c(c1)C(=N\O)/C(=C1/C(=O)Nc3ccccc31)N2,Activity,NHDF [1],Non-toxic
same,Activity,IMR-32 [2],inactive
same,Activity,HUVEC [3],Non-toxic
same,Activity,NB39 [4],inactive
same,Activity,SK-N-SH [5],inactive
COc1ccc2c(c1)NC(=O)/C2=C1\Nc2ccccc2\C1=N/O,Activity,NHDF [1],Non-toxic
same,Activity,IMR-32 [2],Active
same,Activity,HUVEC [3],Non-toxic
same,Activity,NB39 [4],Active
same,Activity,SK-N-SH [5],Active
O=C1Nc2ccccc2/C1=C1/Nc2ccccc2C1=O [INDIRUBIN],Activity,NB39 [6],inactive
same,Activity,SK-N-SH [7],inactive
same,Activity,NHDF [8],Non-toxic
same,Activity,HUVEC [9],Non-toxic
same,Activity,IMR-32 [10],inactive
COc1cccc2c1NC(=O)/C2=C1\Nc2ccccc2C1=O,Activity,NB39 [6],inactive
same,Activity,SK-N-SH [7],inactive
same,Activity,NHDF [8],Non-toxic
same,Activity,HUVEC [9],Non-toxic
same,Activity,IMR-32 [10],inactive
COc1cccc2c1NC(=O)/C2=C1\Nc2ccccc2\C1=N/O,Activity,IMR-32 [2],Active
same,Activity,NB39 [4],Active
same,Activity,SK-N-SH [5],Active
COc1ccc2[nH]c(O)c(C3=Nc4ccccc4C3=O)c2c1,Activity,NHDF [1],Toxic
same,Activity,IMR-32 [2],Active
same,Activity,HUVEC [3],Toxic
same,Activity,NB39 [4],Active
same,Activity,SK-N-SH [5],Active
COc1ccc2c(c1)N/C(=C1\C(=O)Nc3ccccc31)C2=O,viability at 48 h,[11],82%
same,viability at 48 h,[12],60%
same,Activity,IMR-32 [2],Active
same,Activity,NB39 [4],Active
same,Activity,SK-N-SH [5],Active
COc1ccc2c(c1)NC(=O)/C2=C1\Nc2ccccc2C1=O,Activity,NB39 [6],inactive
same,Activity,SK-N-SH [7],inactive
same,Activity,NHDF [8],Non-toxic
same,Activity,HUVEC [9],Non-toxic
same,Activity,IMR-32 [10],inactive
COc1ccc2c(c1)C(=O)C(c1c(O)[nH]c3ccccc13)=N2,Activity,IMR-32 [13],Active
same,viability at 100 µM,[14],40%
same,Activity,IMR-32 [15],Active
same,Activity,NHDF [1],Non-toxic
same,viability at 100 µM,SK-N-SH [16],10%
same,Activity,IMR-32 [2],Active
same,Activity,IMR-32 [17],Active
same,Activity,HUVEC [3],Non-toxic
same,Activity,IMR-32 [18],Active
same,Activity,NB39 [4],Active
same,Activity,IMR-32 [19],Active
same,viability at 100 µM,[20],80%
same,viability at 100 µM,IMR-32 [21],10%
same,Activity,SK-N-SH [5],Active
same,viability at 100 µM,[22],10%
O=C1C(c2c(O)[nH]c3ccccc23)=Nc2ccc(Br)cc21,Activity,NHDF [1],Non-toxic
same,Activity,IMR-32 [2],inactive
same,Activity,HUVEC [3],Non-toxic
same,Activity,NB39 [4],inactive
same,Activity,SK-N-SH [5],inactive
O=C1C(c2c(O)[nH]c3c(Br)cccc23)=Nc2ccccc21,Activity,NHDF [1],Non-toxic
same,Activity,IMR-32 [2],inactive
same,Activity,HUVEC [3],Non-toxic
same,Activity,NB39 [4],inactive
same,Activity,SK-N-SH [5],inactive
O=C1Nc2cc(Br)ccc2/C1=C1/Nc2ccccc2/C1=N\O,Activity,IMR-32 [2],Active
same,Activity,NB39 [4],Active
same,Activity,SK-N-SH [5],Active
COc1ccc2c(c1)/C(=C1/Nc3ccccc3/C1=N\O)C(=O)N2,Activity,IMR-32 [2],Active
same,Activity,NB39 [4],Active
same,Activity,SK-N-SH [5],Active
